Assay results as given in paper PMC4856055 (Journal of medicinal chemistry, 2015).
pKi: −log10 of the molar value. Where “and” joins values, the source holds several entries; their conditions need not be identical. Equal entries are not always repeated. Where two headings read alike, the source gives them in different places. Each block holds one molecule with its values, some of them ahead of it.

Legend:
[1] = tested on: PSMA+ PC3 PIP and PSMA– PC3 flu xenografts; assay type: in vivo, mice; conditions: for PIP:blood ratio / PIP:flu ratio / PIP:kidney ratio / PIP:muscle ratio / biodistribution, PC-3 PIP tumor / biodistribution, PC-3 flu tumor / biodistribution, bladder / biodistribution, blood / biodistribution, bone / biodistribution, fat / biodistribution, heart / biodistribution, kidney / biodistribution, large intestine / biodistribution, liver / biodistribution, lung / biodistribution, muscle / biodistribution, pancreas / biodistribution, small intestine / biodistribution, spleen / biodistribution, stomach: tumor bearing mice
[2] = tested on: PSMA+ PC3 PIP and PSMA– PC3 flu tumor xenografts; assay: Small animal PET or PET/CT imaging of tumor bearing mice; assay type: in vivo
PSMA = PSMA (Homo sapiens, UniProt Q04609); assay: PSMA inhibitory activity, fluorescence-based Amplex red glutamic acid; assay type: biochemical; conditions: for pKi: LNCaP cell lysates, 4 µM NAAG, Cheng-Prusoff conversion
Chain of PSMA (Q04609 whole entry): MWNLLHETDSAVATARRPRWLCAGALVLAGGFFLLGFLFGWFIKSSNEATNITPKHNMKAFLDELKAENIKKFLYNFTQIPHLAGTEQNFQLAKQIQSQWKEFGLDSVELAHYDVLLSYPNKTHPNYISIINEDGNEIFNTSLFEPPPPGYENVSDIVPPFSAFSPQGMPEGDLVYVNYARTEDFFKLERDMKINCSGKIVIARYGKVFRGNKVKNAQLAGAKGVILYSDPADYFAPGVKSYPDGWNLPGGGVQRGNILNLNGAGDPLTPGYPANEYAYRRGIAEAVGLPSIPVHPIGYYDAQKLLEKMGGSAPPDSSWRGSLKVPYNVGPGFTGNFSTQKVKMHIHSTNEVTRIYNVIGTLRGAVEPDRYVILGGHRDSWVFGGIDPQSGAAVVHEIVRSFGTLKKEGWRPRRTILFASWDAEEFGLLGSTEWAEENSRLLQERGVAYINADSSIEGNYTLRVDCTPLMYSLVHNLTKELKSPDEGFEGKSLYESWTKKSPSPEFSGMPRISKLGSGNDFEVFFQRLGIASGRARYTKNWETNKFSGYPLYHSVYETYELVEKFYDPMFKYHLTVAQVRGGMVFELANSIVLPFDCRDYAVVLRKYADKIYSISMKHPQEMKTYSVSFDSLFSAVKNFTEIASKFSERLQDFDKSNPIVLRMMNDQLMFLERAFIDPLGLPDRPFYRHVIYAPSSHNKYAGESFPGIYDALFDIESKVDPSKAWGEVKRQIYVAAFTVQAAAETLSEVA
Summary of the method: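 LNCaP cell lysate was incubated with the test compound and NAAG substrate for 120 min. Glutamate released by NAAG hydrolysis was detected by a further 60 min incubation with Amplex red glutamic acid working solution, then fluorescence was read at excitation 490 nm and emission 642 nm. IC50 was taken from semilog inhibition curves and converted to Ki by Cheng-Prusoff. Assays were run in triplicate.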

SMILES: O=C(O)CCC(OC(=O)NC(CCCCNC(=O)c1ccc(Br)cc1[18F])C(=O)O)C(=O)O (stereo not shown) [[^18F]23, 4-Bromo-2-[^18F]fluorobenzoyllysineoxypentanedioic acid (OPA) carbamate]
PIP:blood ratio ([1]; 0.5 h postinjection): 13 and 13.5
PIP:flu ratio ([1]; 0.5 h postinjection): 28.7
PIP:kidney ratio ([1]; 0.5 h postinjection): 0.5
PIP:muscle ratio ([1]; 0.5 h postinjection): 93 and 93.3
biodistribution, PC-3 PIP tumor ([1]; 0.5 h postinjection): 63 % ID/g and 63.4 ± 7.16 % ID/g
biodistribution, PC-3 flu tumor ([1]; 0.5 h postinjection): 2.21 ± 0.19 % ID/g
biodistribution, bladder ([1]; 0.5 h postinjection): 2.84 ± 0.65 % ID/g
biodistribution, blood ([1]; 0.5 h postinjection): 4.69 ± 0.33 % ID/g
biodistribution, bone ([1]; 0.5 h postinjection): 0.89 ± 0.14 % ID/g
biodistribution, fat ([1]; 0.5 h postinjection): 1.02 ± 0.12 % ID/g
biodistribution, heart ([1]; 0.5 h postinjection): 1.72 ± 0.31 % ID/g
biodistribution, kidney ([1]; 0.5 h postinjection): 135 ± 23.0 % ID/g
biodistribution, large intestine ([1]; 0.5 h postinjection): 1.35 ± 0.35 % ID/g
biodistribution, liver ([1]; 0.5 h postinjection): 15.5 ± 1.57 % ID/g
biodistribution, lung ([1]; 0.5 h postinjection): 4.59 ± 0.78 % ID/g
biodistribution, muscle ([1]; 0.5 h postinjection): 0.68 ± 0.07 % ID/g
biodistribution, pancreas ([1]; 0.5 h postinjection): 1.45 ± 0.15 % ID/g
biodistribution, small intestine ([1]; 0.5 h postinjection): 1.51 ± 0.71 % ID/g
biodistribution, spleen ([1]; 0.5 h postinjection): 19.9 ± 7.80 % ID/g
biodistribution, stomach ([1]; 0.5 h postinjection): 1.08 ± 0.07 % ID/g
PIP:blood ratio ([1]; 1 h postinjection): 40 and 40.3
PIP:flu ratio ([1]; 1 h postinjection): 69.4
PIP:kidney ratio ([1]; 1 h postinjection): 0.5
PIP:muscle ratio ([1]; 1 h postinjection): 208 and 208.1
biodistribution, PC-3 PIP tumor ([1]; 1 h postinjection): 64.5 ± 7.71 % ID/g
biodistribution, PC-3 flu tumor ([1]; 1 h postinjection): 0.93 ± 0.19 % ID/g
biodistribution, bladder ([1]; 1 h postinjection): 5.11 ± 3.57 % ID/g
biodistribution, blood ([1]; 1 h postinjection): 1.60 ± 1.17 % ID/g
biodistribution, bone ([1]; 1 h postinjection): 0.48 ± 0.17 % ID/g
biodistribution, fat ([1]; 1 h postinjection): 0.79 ± 0.74 % ID/g
biodistribution, heart ([1]; 1 h postinjection): 0.79 ± 0.14 % ID/g
biodistribution, kidney ([1]; 1 h postinjection): 139 ± 23.7 % ID/g
biodistribution, large intestine ([1]; 1 h postinjection): 0.71 ± 0.35 % ID/g
biodistribution, liver ([1]; 1 h postinjection): 11.9 ± 2.95 % ID/g
biodistribution, lung ([1]; 1 h postinjection): 2.62 ± 0.30 % ID/g
biodistribution, muscle ([1]; 1 h postinjection): 0.31 ± 0.05 % ID/g
biodistribution, pancreas ([1]; 1 h postinjection): 0.80 ± 0.21 % ID/g
biodistribution, small intestine ([1]; 1 h postinjection): 1.67 ± 0.70 % ID/g
biodistribution, spleen ([1]; 1 h postinjection): 9.62 ± 5.53 % ID/g
biodistribution, stomach ([1]; 1 h postinjection): 0.67 ± 0.18 % ID/g
PIP:blood ratio ([1]; 2 h postinjection): 148 and 147.6
PIP:flu ratio ([1]; 2 h postinjection): 233.4
PIP:kidney ratio ([1]; 2 h postinjection): 0.7
PIP:muscle ratio ([1]; 2 h postinjection): 643 and 643.1
biodistribution, PC-3 PIP tumor ([1]; 2 h postinjection): 90.0 ± 13.6 % ID/g
biodistribution, PC-3 flu tumor ([1]; 2 h postinjection): 0.39 ± 0.01 % ID/g
biodistribution, bladder ([1]; 2 h postinjection): 4.22 ± 1.58 % ID/g
biodistribution, blood ([1]; 2 h postinjection): 0.61 ± 0.41 % ID/g
biodistribution, bone ([1]; 2 h postinjection): 0.20 ± 0.03 % ID/g
biodistribution, fat ([1]; 2 h postinjection): 0.88 ± 0.80 % ID/g
biodistribution, heart ([1]; 2 h postinjection): 0.35 ± 0.07 % ID/g
biodistribution, kidney ([1]; 2 h postinjection): 127 ± 37.1 % ID/g
biodistribution, large intestine ([1]; 2 h postinjection): 0.51 ± 0.30 % ID/g
biodistribution, liver ([1]; 2 h postinjection): 6.42 ± 1.06 % ID/g
biodistribution, lung ([1]; 2 h postinjection): 1.21 ± 0.14 % ID/g
biodistribution, muscle ([1]; 2 h postinjection): 0.14 ± 0.02 % ID/g
biodistribution, pancreas ([1]; 2 h postinjection): 0.37 ± 0.07 % ID/g
biodistribution, small intestine ([1]; 2 h postinjection): 0.52 ± 0.17 % ID/g
biodistribution, spleen ([1]; 2 h postinjection): 5.69 ± 2.14 % ID/g
biodistribution, stomach ([1]; 2 h postinjection): 0.67 ± 0.72 % ID/g
PIP:blood ratio ([1]; 4 h postinjection): 240 and 240.1
PIP:flu ratio ([1]; 4 h postinjection): 461.5
PIP:kidney ratio ([1]; 4 h postinjection): 1.4
PIP:muscle ratio ([1]; 4 h postinjection): 792 and 791.9
biodistribution, PC-3 PIP tumor ([1]; 4 h postinjection): 74 % ID/g and 74.4 ± 9.19 % ID/g
biodistribution, PC-3 flu tumor ([1]; 4 h postinjection): 0.16 ± 0.03 % ID/g
biodistribution, bladder ([1]; 4 h postinjection): 3.30 ± 3.03 % ID/g
biodistribution, blood ([1]; 4 h postinjection): 0.31 ± 0.09 % ID/g
biodistribution, bone ([1]; 4 h postinjection): 0.09 ± 0.05 % ID/g
biodistribution, fat ([1]; 4 h postinjection): 0.53 ± 0.27 % ID/g
biodistribution, heart ([1]; 4 h postinjection): 0.14 ± 0.08 % ID/g
biodistribution, kidney ([1]; 4 h postinjection): 54.5 ± 22.2 % ID/g
biodistribution, large intestine ([1]; 4 h postinjection): 0.81 ± 0.15 % ID/g
biodistribution, liver ([1]; 4 h postinjection): 2.95 ± 1.97 % ID/g
biodistribution, lung ([1]; 4 h postinjection): 0.58 ± 0.32 % ID/g
biodistribution, muscle ([1]; 4 h postinjection): 0.09 ± 0.07 % ID/g
biodistribution, pancreas ([1]; 4 h postinjection): 0.13 ± 0.03 % ID/g
biodistribution, small intestine ([1]; 4 h postinjection): 0.23 ± 0.05 % ID/g
biodistribution, spleen ([1]; 4 h postinjection): 1.68 ± 1.03 % ID/g
biodistribution, stomach ([1]; 4 h postinjection): 0.12 ± 0.07 % ID/g
tumor/kidney ratio ([1]; at 2–4 h): approximately 1
PSMA– PC3 flu tumor uptake ([1]; mouse, in vivo): no specific uptake
defluorination in vivo (from bone uptake) ([1]; mouse, in vivo): lack of significant defluorination in vivo
PSMA+ PC3 PIP tumor uptake on small animal PET imaging ([2]; male SCID mice with PSMA+ PC3 PIP and PSMA– PC3 flu xenografts): Intense and selective radiotracer uptake
uptake in salivary glands on imaging ([2]; mouse, in vivo): Neither [^18F]23 nor [^18F]24 demonstrated any uptake in salivary glands

SMILES: O=C(O)CC[C@H](OC(=O)N[C@@H](CCCCNC(=O)c1ccc(Br)cc1F)C(=O)O)C(=O)O [compound 23, (S)-2-((((S)-5-(4-Bromo-2-fluorobenzamido)-1-carboxypentyl)carbamoyl)oxy)pentanedioic Acid]
decrease in potency compared with the corresponding ureas 26 and 27 (PSMA): < 10 fold
pKi (PSMA; Ki): 9.96

SMILES: O=C(O)CC[C@H](OC(=O)N[C@@H](CCCCNC(=O)c1ccc(I)cc1F)C(=O)O)C(=O)O [compound 24]
decrease in potency compared with the corresponding ureas 26 and 27 (PSMA): < 10 fold
pKi (PSMA): 9.68

Next, values leading:

reduction in binding affinity compared to 9 (PSMA): more than 150 fold
SMILES: O=C(O)CC[C@H](NC(=O)O[C@@H](CCCCNC(=O)c1ccc(F)cc1)C(=O)O)C(=O)O [compound 12, (S)-2-(((((S)-1-Carboxy-5-(4-fluorobenzamido)pentyl)oxy)-carbonyl)amino)pentanedioic Acid]

reduction in binding affinity compared to 9 (PSMA): 30 fold
pKi (PSMA; Ki): 8.04
SMILES: O=C(O)CC[C@H](OC(=O)N[C@@H](CCCCNC(=O)c1ccc(F)cc1)C(=O)O)C(=O)O [compound 13, (S)-2-((((S)-1-Carboxy-5-(4-fluorobenzamido)pentyl)-carbamoyl)oxy)pentanedioic Acid]

pKi (PSMA; Ki): 10.44 and 10.40
SMILES: O=C(O)CC[C@H](NC(=O)N[C@@H](CCCCNC(=O)c1ccc(Br)cc1F)C(=O)O)C(=O)O [compound 26, (S)-2-(3-((S)-5-(4-Bromo-2-fluorobenzamido)-1-carboxypentyl)ureido)pentanedioic Acid]

pKi (PSMA; Ki): 10.64 and 10.70
SMILES: O=C(O)CC[C@H](NC(=O)N[C@@H](CCCCNC(=O)c1ccc(I)cc1F)C(=O)O)C(=O)O [compound 27, (S)-2-(3-((S)-5-(4-Iodo-2-fluorobenzamido)-1-carboxypentyl)ureido)pentanedioic Acid]
